FN deposition inh: inhibitors of fibronectin matrix deposition, primary screen, AH1F cells, Alexa488-fibronectin fluorescence, plate reader. AH1F fibroblasts, overnight. inhibition, % at 12.6 µM. hit rate 0.086% among 350,000. AID 743247, 2014;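 active means mean inhibition across replicates of 30% or more, regardless of how many single replicates reach that level; inconclusive means mean under 30% yet at least half of replicates reach 30%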
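test system = AH1F fibroblasts assembling fluorescent fibronectin matrix | quantity = 10000 AH1F cells per well | buffer or medium = DMEM plus 2% serum, read in PBS | doses = single dose, pinned | incubation = 1 h cell attachment, overnight exposure to compound and label | detection = fluorescence at 485 nm excitation, 525 nm emission | read-out basis = inhibition from reduced deposited-fibronectin fluorescence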
Casp6 inh: human caspase-6 inhibitors, primary screen, biochemical, VEID-R110 fluorescence, single point, set 2; P55212; AID 686996, 2013; purified caspase-6, Z-VEID-R110 cleavage fluorescence; inhibition, % at 12.5 µM; hit rate 0.53% among 350,000;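 active means mean inhibition across replicates at least about 35%, with every replicate also reaching that limit, limit read from the data; inconclusive means only one of the two criteria met; inactive means neither criterion met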
Target sequence (P55212 24-179 limits assumed): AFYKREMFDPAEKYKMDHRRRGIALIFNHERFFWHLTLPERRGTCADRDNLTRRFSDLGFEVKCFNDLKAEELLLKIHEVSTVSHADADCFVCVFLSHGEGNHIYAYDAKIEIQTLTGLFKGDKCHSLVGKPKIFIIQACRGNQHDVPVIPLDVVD
Target sequence (P55212 194-293 limits assumed): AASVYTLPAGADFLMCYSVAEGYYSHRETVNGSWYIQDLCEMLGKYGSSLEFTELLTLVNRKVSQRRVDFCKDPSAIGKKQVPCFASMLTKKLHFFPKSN
DENV2 CPE rescue: inhibitors of DENV2 cytopathic effect, primary screen, cell-based, plate reader, single concentration; CPE inhibition, % at 9.99 µM; hit rate 1.7% among 350,000; DENV2-infected cells, cytopathic effect rescue; in the data active means CPE inhibition above about 20%, passing the limit was not always enough; inconclusive means no clear call, values can overlap the other calls; tested in BHK-21 cells
CaV13 FRET inh: Disruptors of the CACNA1D IQ motif to Ca2+-dependent inactivation inhibitor domain association, primary screening, Förster resonance energy transfer in intact living …; HEK cells, CFP/YFP FRET ICDI-IQ, plate reader, 10 min; percent FRET-ratio fall versus neutral wells; hit rate 0.098% among 340,000; inhibition, % at 12.3 µM; AID 743397;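 active means mean replicate inhibition of at least 30% and at least 1% of replicates passing that level; inconclusive means only one of the two criteria is met; inactive means neither criterion is met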
XiGFP reactiv: activators of inactive X chromosome reactivation, primary screen, imaging, XiGFP fibroblasts, GFP high-content imaging, set 2. XiGFP mouse fibroblasts, % GFP-positive cells imaging, 3 d; cells co-treated with 5-aza-dC sensitizer; scaled so ellipticine positive control = 100%. activation, % at 7.58 µM. hit rate 0.055% among 360,000;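 active means mean normalized replicate activation at least 10% and every replicate at or above 10%; inconclusive means only one of the two criteria met; inactive means mean below 10% and not all replicates reach 10%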
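System: 68-5-11 XiGFP fibroblast line; Timing: 3 days compound exposure; Compound dosing: one concentration, pinned; Benchmarks: positive control ellipticine, 6 µM final; Buffer or medium: DMEM containing 5-aza-dC.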
A number is an active result; n = inactive; u = inconclusive; x = not tested or not shown; ! = not confirmed by another sample. The list is not random: actives were taken first. Their share in the collection is about 2%.

SMILES	FN deposition inh	Casp6 inh	DENV2 CPE rescue	CaV13 FRET inh	XiGFP reactiv
C[C@@H]1CN([C@H](C)CO)C(=O)c2cc(-c3ccncc3)cnc2O[C@@H]1CN(C)C(=O)NC1CCCC1	n	n	n	x	n
O=C(N/N=C/c1ccnc2ccccc12)c1ccccc1O	n	n	n	n	n
COCC(=O)N(C)C[C@@H]1Oc2ncc(C#Cc3cccnc3)cc2C(=O)N([C@H](C)CO)C[C@@H]1C	n	n	n	x	n
C[C@@H]1CCCCO[C@H](CN(C)C(=O)C2CCCCC2)[C@H](C)CN([C@H](C)CO)C(=O)c2cc(NS(=O)(=O)c3ccc(Cl)cc3)ccc2O1	n	n	39	x	n
Cc1cc(NC2=CC(=O)C(=O)c3ccccc32)no1	n	48.5	n	n	n
N#Cc1ccc(OCC(=O)OCC(=O)N2CCc3ccccc32)cc1	n	n	n	35	n
S=c1[nH]cc(-c2ccccc2)n1-c1cccc(Cl)c1	n	55	n	n	n
C[C@@H]1CN([C@H](C)CO)C(=O)c2cc(NC(=O)CCC(F)(F)F)ccc2O[C@H]1CN(C)Cc1ccc(C(=O)Nc2ccccc2N)cc1	x	n	20.3	x	n
COc1ccc(NC(=O)Nc2ccc3c(c2)C(=O)N([C@@H](C)CO)C[C@H](C)[C@H](CN(C)S(=O)(=O)c2ccc(OC)cc2)O3)cc1	x	n	n	x	n
C[C@H](CO)N1C[C@H](C)[C@@H](CN(C)S(=O)(=O)c2ccc(Cl)cc2)Oc2ccc(NC(=O)Nc3ccc(F)cc3)cc2CC1=O	x	n	n	x	n
Cc1cccc(C)c1NC(=O)CN(C)C(=O)CCc1nc2sc3c(c2c(=O)[nH]1)CCCC3	n	n	n	n	n
Cc1ccc2oc(C(=O)N(Cc3ccncc3)CC3CCCO3)c(C)c2c1 (stereo not drawn)	n	n	47	n	n
CC(C)CNC(=O)C1(C)CCCCCN1C(=O)c1csnn1 (stereo not drawn)	n	n	113	n	n
C=C(C)C(=O)Nc1cccc(C2=NOC3(C2)C[C@@H](C(N)=O)N(C(=O)CCCCC)C3)c1 (stereo partly drawn)	n	59	n	n	n
O=C(Cc1ccncc1)N1CC(=O)N2[C@H](C1)[C@@H](c1ccc(Br)cc1)[C@@H]2CO	n	n	n	x	n
C[C@H](CO)N1C[C@H](C)[C@@H](CN(C)S(=O)(=O)c2ccc(Cl)cc2)OCCCC[C@H](C)Oc2ccc(NC(=O)c3ccncc3)cc2C1=O	n	n	n	x	n
O=[N+]([O-])c1ccc(S(=O)(=O)N2CCC3(CC2)OCCN3S(=O)(=O)c2cccs2)cc1	n	36	n	n	n
COCCNC(=O)C[C@@H]1CC[C@@H]2[C@H](COC[C@@H](O)CN2C(=O)Nc2ccccc2OC)O1	n	n	n	x	n
O=C1NN(c2ccc(Cl)cc2)C(=O)/C1=C\c1ccc(-c2cccc(C(=O)O)c2)o1	n	73	n	n	n
COc1ccc(NC2=C(NCCO)C(=O)c3ccccc3C2=O)cc1	n	88	u	n	n
COc1ccc(NC(=O)N2CCCCN3[C@H](C2)[C@H](c2ccc(-c4ccccc4F)cc2)[C@@H]3CO)cc1	n	n	30	x	n
CO[C@H]1CN(C)C(=O)c2ccc(NC(=O)Nc3ccc4c(c3)OCO4)cc2OC[C@H](C)NC[C@@H]1C	x	x	n	x	n
CC(C)NC(=O)/C(C#N)=C/c1cccc(NC(=O)c2ccccc2Cl)c1	n	n	n	n	n
COc1ccc(C(C)(O)c2nc(-c3ccccc3C)cs2)cc1 (stereo not drawn)	n	n	n	n	n
CCCNC(=O)C[C@@H]1CC[C@@H]2[C@@H](COc3ccc(NC(=O)NCCC)cc3C(=O)N2C)O1	n	n	n	x	n
CCCN1C[C@@H](C)[C@@H](OC)CN(C)C(=O)c2ccc(NC(=O)CC)cc2OC[C@H]1C	n	x	x	x	n
C[C@@H]1CCCCO[C@H](CN(C)C(=O)Cc2ccccc2)[C@H](C)CN([C@H](C)CO)C(=O)c2cc(NS(=O)(=O)c3ccc(F)cc3)ccc2O1	x	x	28	x	n
